Drawing on ChEMBL document CHEMBL1149546, “(2R,3S)-(+)- and (2S,3R)-(-)-Halofuginone lactate: synthesis, absolute configuration, and activity against Cryptosporidium parvum” (Bioorg Med Chem Lett, 2007), this text covers Activity for six molecules.

Data set [1] has as its system Cryptosporidium parvum. The experiment in a line: Antiprotozoal activity against Cryptosporidium parvum at 0.8 nM. Type of data set: functional, organism-based. In short, it runs like this:
(§1)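 C. parvum development measured in host-cell culture across three independent compound dilution series, with monensin as positive control. The read-out was parasite foci area, with control and test cultures normalized to 100,000 µm² of foci area.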

The subject of data set [2] is Cryptosporidium parvum. Nature of the data set: Antiprotozoal activity against Cryptosporidium parvum. It counts as functional, organism-based. In short, it runs like this:
as §1

Data set [3] has as its system Mus musculus. Nature of the data set: Toxicity in Crl:NMRI mouse at 10 mg/kg, po. It counts as organism-based. Further details: dose 10 mg/kg, route oral. The note with it: in vivo. Put shortly:
(§2)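 Single oral doses of lactate salts (5, 10 and/or 20 mg/kg bodyweight) were given to 4-week-old female Crl:NMRI mice, n = 3 per group. Moribund mice were euthanized.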

The subject of data set [4] is Mus musculus. Nature of the data set: Toxicity in Crl:NMRI mouse at 5 mg/kg, po. It counts as organism-based. Further details: dose 5 mg/kg, route oral. As to conditions: in vivo. In short, it runs like this:
as §2

Data set [5] concerns Cryptosporidium parvum. The experiment in a line: Antiprotozoal activity against Cryptosporidium parvum up to 6 nM. It counts as functional. Put shortly:
as §1

The test system of data set [6] is Mus musculus. Nature of the data set: Toxicity in Crl:NMRI mouse at 20 mg/kg, po. Type of data set: organism-based. Details: dose 20 mg/kg, route oral. As to conditions: in vivo. Put shortly:
as §2

SMILES strings stand for the structures. Calls of active or inactive are those of the source. The rule behind the calls is not given here.

On to `O=C(CC1NCCCC1O)Cn1cnc2cc(Br)c(Cl)cc2c1=O` (racemic; form 2), for which the result in data set [1] was inactive. In data set [2], the outcome was Active. `CC(O)C(=O)O.O=C(C[C@H]1NCCC[C@@H]1O)Cn1cnc2cc(Br)c(Cl)cc2c1=O`: the result in data set [1] was inactive. Further, the Activity entry in data set [3] and in data set [4] was “Toxic” each time. Also, in data set [2], the outcome was Active. With `Br.O=C(CC1NCCCC1O)Cn1cnc2cc(Br)c(Cl)cc2c1=O` (racemic; form 2) [HALOFUGINONE HYDROBROMIDE], the Activity in data set [5] amounted to 80%. As for `CC(O)C(=O)O.O=C(CC1NCCCC1O)Cn1cnc2cc(Br)c(Cl)cc2c1=O` (racemic; form 1) [HALOFUGINONE LACTATE], in data set [5], the Activity is 80%. On to `CC(O)C(=O)O.O=C(C[C@@H]1NCCC[C@H]1O)Cn1cnc2cc(Br)c(Cl)cc2c1=O`, for which the Activity entry in data set [6] was “Not Active”.

In the case of `O=C(CC1NCCCC1O)Cn1cnc2cc(Br)c(Cl)cc2c1=O` (racemic; form 1), the result in data set [1] was inactive. For the same molecule, in data set [2], the result was Active.
